# Shown are actives, neighbours in structure and some others; about 3.1% of the full set was active somewhere.
# OX1R antag-1 = OX1R (HCRTR1) antagonists, primary screen, fluorescence, CHO/OX1R cells, Fluo-8 calcium, orexin A; Fluo-8 calcium fluorescence; inhibition, % at 5 µM; 0.43% of 330,000 active;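 active = inhibition above its plate's threshold, mean inhibition of all tested compounds on the plate plus 3 SD, cut at about 37% in these data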
# CHO parental Ca = ATP-evoked calcium signal inhibitors, parental CHO, primary screen, counter-screen for OX1R antagonist project, cell-based, fluorescence, Fluo-8 calcium dye; parental CHO-K1, ATP-induced calcium, Fluo-8 fluorescence; inhibition, % at 5.6 µM; 0.63% of 330,000 active;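 active = inhibition above that plate's mean sample inhibition plus 3 SD, cut at about 26% in these data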
#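 test system = CHO parental line | reagent = ATP stimulus | measured by = intracellular calcium via Fluo-8 no-wash fluorescent dye | control set = ATP and no-ATP DMSO wells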
# OX1R antag-2 = antagonists of human orexin 1 receptor (OX1R) | Orexin/Hypocretin receptor type 1 (Homo sapiens), O43613 | OX1R-expressing cells, FRET antagonist read-out | inhibition, % at 6.6 µM | 1.8% of 330,000 active | AID 485270, 2010; in the data active = inhibition mostly above about 38%, no sharp cut-off; inactive = mostly below about 40%
# GPR7 antag = GPR7 receptor antagonists, primary screen, cell-based, fluorescence, single concentration | inhibition, % at 4.4 µM | 1.1% of 290,000 active | GPR7-expressing cells, fluorescence antagonist assay | Neuropeptides B/W receptor type 1 (Homo sapiens), P48145; in the data active = inhibition above about 16%, passing the limit was not always enough;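 also: cells stimulated with the agonist NPW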
# Target sequence (P48145 whole entry, looked up): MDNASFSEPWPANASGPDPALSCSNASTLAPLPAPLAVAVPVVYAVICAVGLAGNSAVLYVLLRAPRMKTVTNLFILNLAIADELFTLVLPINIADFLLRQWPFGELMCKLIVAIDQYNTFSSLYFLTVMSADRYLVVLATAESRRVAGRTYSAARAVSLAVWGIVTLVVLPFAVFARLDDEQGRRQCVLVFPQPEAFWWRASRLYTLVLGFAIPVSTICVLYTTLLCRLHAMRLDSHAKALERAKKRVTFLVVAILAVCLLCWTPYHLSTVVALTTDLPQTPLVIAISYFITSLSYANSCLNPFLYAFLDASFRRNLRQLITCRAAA
# GalR3 antag = GalR3 antagonists in HEK293 cells, primary screen, cell-based, fluorescence readout; AID 651719, 2012; inhibition, % at 3 µM; Galanin receptor type 3 (Homo sapiens), O60755; 0.44% of 360,000 active; HEK293 GalR3-CNG cAMP membrane potential fluorescence; galR3 body fused to GalR1 C-terminus;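 active = inhibition above the screen-wide average plus 3 SD, cut at about 13% in these data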;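 also: forskolin and galanin both at EC90 stimulate the cells; cAMP rise reported by CNG channel membrane potential dye signal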
# Hits are given with their value; . = inactive; / = not tested or not shown.
SMILES,OX1R antag-1,CHO parental Ca,OX1R antag-2,GPR7 antag,GalR3 antag
Cc1ccc(C(=O)OCC(=O)NNC(=O)c2ccc([N+](=O)[O-])cc2)o1,.,.,40.9,/,.
CCN(CC(=O)NCCCN1CCOCC1)S(=O)(=O)c1ccc(Cl)cc1,.,.,.,.,.
Nc1ccc2ccc(NS(=O)(=O)N3CCCCC3)cc2c1,/,/,/,/,.
CC(C)=C(C#N)c1nc2ccccc2s1,74,50,.,.,.
CN(C)CCCNS(=O)(=O)c1ccc(N2CCC(c3ccc(Cl)cc3)=N2)cc1,.,.,.,41,.
O=C(Nc1c2c(nn1-c1cccc(Cl)c1)CS(=O)(=O)C2)c1ccco1,.,.,.,.,.
Cc1oc2c(c1C(=O)c1ccc(Cl)cc1)C(=O)C(=O)c1ccccc1-2,/,/,/,28.2,.
CCN(C(=O)CSc1nc2ccc([N+](=O)[O-])cc2s1)C1CCS(=O)(=O)C1 (stereo not given),.,.,68,.,.
CCN(CC)S(=O)(=O)c1ccc(OC(C)C)c(NC(=O)C2=COCCO2)c1,.,.,.,/,.
O=C(CCC(=O)N1CCN(Cc2ccc(F)cc2)CC1)Nc1nnc(C(F)(F)F)s1,.,.,.,.,.
CCOC(=O)c1c(C)[nH]c(C)c1C(=O)COC(=O)c1cc2ccccc2cc1O,.,.,72,.,.
O=C(COc1ccccc1)Nc1nc2cc3c(cc2s1)OCO3,.,31,.,.,.
O=C1c2cccc3c(O)ccc(c23)C(=O)N1c1ccc(Cl)cc1,84.6,68.9,.,.,.
COc1ccc(S(=O)(=O)NN(C)c2nc(C(F)(F)F)nc3ccccc23)cc1,.,.,72,.,.
COCCNC(=O)CN(c1cc(C(F)(F)F)ccc1Cl)S(C)(=O)=O,.,.,.,19,.
O=C(NCC1COc2ccccc2O1)c1ccc(Cl)c(S(=O)(=O)N2CCCC2)c1 (stereo not given),.,.,34.5,/,.
CCn1c2ccccc2c(=O)c2ccccc21,.,.,66.5,.,.
N#Cc1nc(-c2ccc(OCc3ccccc3)cc2)oc1NCc1cccnc1,45,54,.,.,.
COc1cc(-c2cc(=O)c3ccc(O)cc3o2)cc(OC)c1OC,/,/,/,/,.
N#Cc1c(-c2ccccc2)cc(-c2ccc3c(c2)OCO3)[nH]c1=O,.,.,.,/,.
Cc1c(Br)c(O)c(Br)c(O)c1/C=N/n1c(-c2ccccc2)n[nH]c1=S,.,.,43.8,.,/
CN(C)S(=O)(=O)c1ccc(C(=O)NCc2nnc(SCC(=O)Nc3ccc(F)cc3)n2-c2ccc(F)cc2)cc1,.,.,.,.,.
C[C@H]1COC(=O)[C@@H](CC(=O)OC(C)(C)C)C/C=C\C[C@@H](CC(=O)N(CCO)Cc2ccccc2)C(=O)N1,.,.,.,/,.
CCOc1ccc(-c2nnc(SCC(=O)Nc3ccc4c(c3)c3ccccc3n4CC)n2N)cc1,.,.,.,.,.
N#Cc1nc(-c2ccc(OCc3ccc(Cl)cc3)cc2)oc1NCc1cccnc1,.,.,.,.,.
SMILES,OX1R antag-1,CHO parental Ca,OX1R antag-2,GPR7 antag,GalR3 antag
CCOC(=O)c1cc(=O)c2c([N+](=O)[O-])ccc(OC)c2o1,.,.,70,.,.
O=C(c1cc(O)c(O)c([N+](=O)[O-])c1)c1ccccc1F,.,.,38.8,/,/
CCCCn1c(N)c(N(CCOC)C(=O)CC(NC(=O)c2ccccc2Cl)c2ccccc2)c(=O)[nH]c1=O (stereo not given),/,/,/,/,.
COC(=O)C1=C(C)NC(=O)NC1c1ccc([N+](=O)[O-])o1 (stereo not given),.,.,77,.,.
CC(=O)N1CCN(c2ccc([N+](=O)[O-])c(NCC3CCCO3)c2)CC1 (stereo not given),.,.,79,.,.
Cc1ccc[n+](CC(=O)Nc2ccc(Cl)c([N+](=O)[O-])c2)c1,.,.,.,.,.
c1csc(-c2nc(-c3ccc(-c4ccon4)s3)no2)c1,.,.,40,.,.
CCN1CCN(Cc2ccc(NC(=O)c3cccc(-c4ccc5nc(NC(=O)C6CC6)sc5n4)c3)cc2C(F)(F)F)CC1,/,/,/,/,.
CN(C)c1ccc(C#Cc2ccc3cc(CCO)oc(=O)c3c2)cc1,.,.,.,/,/
CN(CC(=O)Nc1cccc(F)c1)C(=O)c1ccccc1Sc1ccccc1C#N,.,.,32.8,/,.
NS(=O)(=O)c1ccc(CCNC(=O)C2CC(=O)N(Cc3ccccc3Cl)C2)cc1 (stereo not given),.,.,.,/,.
O=C(CCN1C(=O)c2ccc([N+](=O)[O-])cc2C1=O)Nc1ccc(O)cc1C(=O)O,.,.,56,.,.
COc1cc2sc3cc(NCc4ccc(C)o4)ccc3c(=O)c2cc1OC,.,.,45,/,.
COc1ccc(F)c(CN2CCC(CO)(Cc3cccc(C(F)(F)F)c3)CC2)c1,.,.,.,.,.
COCCCNC(=O)C(=O)NCC1CCCN1S(=O)(=O)c1cccs1 (stereo not given),.,.,.,/,.
CN(CCO)c1ccc2c(c1)OC[C@@H](Cc1ccccc1)NS2(=O)=O,/,/,/,/,.
OCCC1CN(Cc2ccon2)CCN1CCc1ccccc1 (stereo not given),.,.,.,.,.
CC[C@@]1(O)C(=O)OCc2c1cc1n(c2=O)Cc2cc3c(CN(C)C)c(O)ccc3nc2-1,.,.,46,/,/
CCCc1cc(-c2[nH]ncc2-c2ccc3c(c2)OCCCO3)c(O)cc1O,.,.,.,.,.
COCCn1c(SCC(=O)Nc2cc(C)nn2-c2ccccc2)nnc1-c1ccncc1,.,.,.,.,.
COc1ccc(C)cc1Nc1n[n+](-c2ccccc2)c(-c2c(Cl)cccc2Cl)s1,.,38,.,.,.
Cn1cccc([N+](=O)[O-])c1=O,/,/,/,/,.
CC1(C(=O)Nc2ccc3c(c2)OCCO3)CN(S(C)(=O)=O)CC(=O)N1CCc1ccccc1F (stereo not given),/,/,/,/,.
Cc1ccc(F)c(NC(=O)c2ccc(Cn3cc(Cl)cn3)cc2)c1,.,.,.,33.7,.
COc1ccc(C)cc1NC(=O)C1CCN(S(=O)(=O)c2ccccc2)CC1,.,.,.,.,.
CCOc1cc(CNC(=O)CCCn2c(=O)c3cccn3c3cccnc32)cc(OCC)c1OCC,.,.,67.9,.,.
CN(c1ccc(C(=O)NCCSCc2c(F)cccc2Cl)cc1)S(C)(=O)=O,.,.,.,.,.
CN(C(=O)CSc1nc2ccc(Cl)cc2[nH]1)C1CCS(=O)(=O)C1 (stereo not given),.,.,.,/,.
O=C(COC(=O)c1ccc([N+](=O)[O-])s1)Nc1cccc(S(=O)(=O)NC2=NCCCCC2)c1,.,.,.,.,.
COc1cc(/C=C(\C#N)c2nc3ccccc3s2)ccc1OCC(=O)Nc1ccccc1,.,46,.,.,/

# Source: PubChem
